The results in this text go back to ChEMBL document CHEMBL3286120, “Design and synthesis of novel soluble 2,5-diketopiperazine derivatives as potential anticancer agents” (Eur J Med Chem, 2014).

A word on the IC50: it is the concentration at which inhibition is half-maximal.

The first assay concerns NCI-H1975. Nature of the assay: Cytotoxicity against human NCI-H1975 cells assessed as reduction in cell viability after 72 hrs by CCK8 assay. The assay is classed as functional, cell-based. Particulars: nci-h1975; call rule not given here. In a few lines:
(§1)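 Cells kept in RPMI or DMEM with 10% FBS and 1% penicillin/streptomycin at 37 °C in 5% CO2. Seeded at 400-800 cells/well in 384-well plates and exposed to varying compound concentrations, with solution-only control, for 72 h. CCK8 reagent added, then absorbance read at 450 nm. Plinabulin and TSA were positive controls. Mean SD of three experiments.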
`C=CCn1c(=O)/c(=C\c2cccc(Br)c2)[nH]c(=O)/c1=C\c1ccccc1OC`: the concentration for half-maximal inhibition (IC50) entry is reported as “Not Active”.
On to `C=CCn1c(=O)/c(=C\c2ccc(Cl)c(Cl)c2)[nH]c(=O)/c1=C\c1ccccc1OC`, for which the half-inhibitory concentration (IC50) result is given as “Not Active”.
On to `C=CCn1c(=O)/c(=C\c2cc(Br)ccc2F)[nH]c(=O)/c1=C\c1ccccc1OC`, for which the IC50 result was “Not Active”.
Consider `C=CCn1c(=O)/c(=C\c2ccc(F)c(Br)c2)[nH]c(=O)/c1=C\c1ccccc1OC`, for which the IC50 entry is listed as “Not Active”.
Same read-out and setting: with `C=CCn1c(=O)/c(=C\c2ccc(C)cc2)[nH]c(=O)/c1=C\c1ccccc1OC` the entry was “Not Active”.

In another assay the test system is U-937. The experiment in a line: Cytotoxicity against human U937 cells assessed as reduction in cell viability after 72 hrs by CCK8 assay. The class given is functional, cell-based. Particulars: Homo sapiens, U-937, 72 h; read-out: IC50. In a few lines:
as §1
As to `C=CCn1c(=O)/c(=C\c2cccc(Br)c2)[nH]c(=O)/c1=C\c1ccccc1OC`, the IC50 amounted to 1.1 µM.
Turning to `C=CCn1c(=O)/c(=C\c2cc(Br)ccc2F)[nH]c(=O)/c1=C\c1ccccc1OC`, the half-maximal inhibitory concentration (IC50) turned out to be 4.7 µM.

Staying with this assay, now noted: u-937.
Regarding `C=CCn1c(=O)/c(=C\c2ccc(Cl)c(Cl)c2)[nH]c(=O)/c1=C\c1ccccc1OC`, the IC50 entry is listed as “Not Active”.
On to `C=CCn1c(=O)/c(=C\c2ccc(F)c(Br)c2)[nH]c(=O)/c1=C\c1ccccc1OC`, for which the IC50 result is reported as “Not Active”.
The same measure, in the same setting: the value for `C=CCn1c(=O)/c(=C\c2ccc(C)cc2)[nH]c(=O)/c1=C\c1ccccc1OC` was “Not Active”.

Tested on in a further assay: not listed separately
Nature of the assay: Cytotoxicity against human HuH7 cells assessed as reduction in cell viability after 72 hrs by CCK8 assay. The assay is classed as functional, cell-based, Huh-7. Particulars: Homo sapiens, Huh-7, 72 h; read-out: IC50. The essentials:
as §1
(Formazan colour is commonly taken as a measure of viable cells.)
On to `C=CCn1c(=O)/c(=C\c2cccc(Br)c2)[nH]c(=O)/c1=C\c1ccccc1OC`, for which the 50% inhibitory concentration (IC50) was found to be 2.3 µM.

Still in this assay, the particulars now being: huh-7.
Consider `C=CCn1c(=O)/c(=C\c2ccc(Cl)c(Cl)c2)[nH]c(=O)/c1=C\c1ccccc1OC`, for which the IC50 entry is reported as “Not Active”.
Still for that read-out and setting: with `C=CCn1c(=O)/c(=C\c2cc(Br)ccc2F)[nH]c(=O)/c1=C\c1ccccc1OC` the entry was “Not Active”; with `C=CCn1c(=O)/c(=C\c2ccc(F)c(Br)c2)[nH]c(=O)/c1=C\c1ccccc1OC`, “Not Active”.
Regarding `C=CCn1c(=O)/c(=C\c2ccc(C)cc2)[nH]c(=O)/c1=C\c1ccccc1OC`, the IC50 result is reported as “Not Active”.

For another assay, the system named is HeLa. Nature of the assay: Cytotoxicity against human HeLa cells assessed as reduction in cell viability after 72 hrs by CCK8 assay. Particulars: Homo sapiens, HeLa, 72 h; read-out: IC50. The assay is classed as functional, cell-based. The essentials:
as §1
With `C=CCn1c(=O)/c(=C\c2cccc(Br)c2)[nH]c(=O)/c1=C\c1ccccc1OC`, the half-inhibitory concentration (IC50) was determined as 5.4 µM.
Still for that read-out and setting: the value for `C=CCn1c(=O)/c(=C\c2cc(Br)ccc2F)[nH]c(=O)/c1=C\c1ccccc1OC` was 34.6 µM.

The assay is the same for the next values; noted with them: hela.
In the case of `C=CCn1c(=O)/c(=C\c2ccc(Cl)c(Cl)c2)[nH]c(=O)/c1=C\c1ccccc1OC`, the IC50 result is listed as “Not Active”.
As for `C=CCn1c(=O)/c(=C\c2ccc(F)c(Br)c2)[nH]c(=O)/c1=C\c1ccccc1OC`, the concentration for half-maximal inhibition (IC50) result is on record as “Not Active”.
For the molecule `C=CCn1c(=O)/c(=C\c2ccc(C)cc2)[nH]c(=O)/c1=C\c1ccccc1OC`, the IC50 entry is given as “Not Active”.

For another assay, the system named is MCF7. Nature of the assay: Cytotoxicity against human MCF7 cells assessed as reduction in cell viability after 72 hrs by CCK8 assay. Particulars: Homo sapiens, MCF7, 72 h; read-out: IC50. The assay is classed as functional, cell-based. In a few lines: as §1
Consider `C=CCn1c(=O)/c(=C\c2cccc(Br)c2)[nH]c(=O)/c1=C\c1ccccc1OC`, for which the IC50 was determined as 5.4 µM.
As for `C=CCn1c(=O)/c(=C\c2cc(Br)ccc2F)[nH]c(=O)/c1=C\c1ccccc1OC`, the IC50 was 28.1 µM.

Still in this assay, the particulars now being: mcf7.
In the case of `C=CCn1c(=O)/c(=C\c2ccc(Cl)c(Cl)c2)[nH]c(=O)/c1=C\c1ccccc1OC`, the IC50 entry was “Not Active”.
Same read-out and setting: with `C=CCn1c(=O)/c(=C\c2ccc(F)c(Br)c2)[nH]c(=O)/c1=C\c1ccccc1OC` the entry was “Not Active”; with `C=CCn1c(=O)/c(=C\c2ccc(C)cc2)[nH]c(=O)/c1=C\c1ccccc1OC`, “Not Active”.

In a further assay the test system is K562. Nature of the assay: Cytotoxicity against human K562 cells assessed as reduction in cell viability after 72 hrs by CCK8 assay. The assay is classed as functional, cell-based. Particulars: Homo sapiens, K562, 72 h; read-out: IC50. The essentials:
as §1
For `C=CCn1c(=O)/c(=C\c2cccc(Br)c2)[nH]c(=O)/c1=C\c1ccccc1OC`, the concentration for half-maximal inhibition (IC50) came out at 2.4 µM.
On the same count and under the same terms, with `C=CCn1c(=O)/c(=C\c2cc(Br)ccc2F)[nH]c(=O)/c1=C\c1ccccc1OC` the figure was 5.1 µM.

The same assay, now with this note: k562.
In the case of `C=CCn1c(=O)/c(=C\c2ccc(Cl)c(Cl)c2)[nH]c(=O)/c1=C\c1ccccc1OC`, the IC50 result is given as “Not Active”.
Consider `C=CCn1c(=O)/c(=C\c2ccc(F)c(Br)c2)[nH]c(=O)/c1=C\c1ccccc1OC`, for which the IC50 entry is on record as “Not Active”.
The same measure, in the same setting: with `C=CCn1c(=O)/c(=C\c2ccc(C)cc2)[nH]c(=O)/c1=C\c1ccccc1OC` the entry was “Not Active”.

The subject of a further assay is HL-60. The experiment in a line: Cytotoxicity against human HL60 cells assessed as reduction in cell viability after 72 hrs by CCK8 assay. The assay is classed as functional, cell-based. Particulars: Homo sapiens, HL-60, 72 h; read-out: IC50. In a few lines: as §1
On to `C=CCn1c(=O)/c(=C\c2cccc(Br)c2)[nH]c(=O)/c1=C\c1ccccc1OC`, for which the 50% inhibitory concentration (IC50) amounted to 5.2 µM.
For the molecule `C=CCn1c(=O)/c(=C\c2cc(Br)ccc2F)[nH]c(=O)/c1=C\c1ccccc1OC`, the IC50 came out at 17.4 µM.

The same assay, now with this note: hl-60.
In the case of `C=CCn1c(=O)/c(=C\c2ccc(Cl)c(Cl)c2)[nH]c(=O)/c1=C\c1ccccc1OC`, the IC50 entry is “Not Active”.
For the molecule `C=CCn1c(=O)/c(=C\c2ccc(F)c(Br)c2)[nH]c(=O)/c1=C\c1ccccc1OC`, the IC50 result is “Not Active”.
In the case of `C=CCn1c(=O)/c(=C\c2ccc(C)cc2)[nH]c(=O)/c1=C\c1ccccc1OC`, the IC50 result is recorded as “Not Active”.

A further assay deals with MOLT-4. Nature of the assay: Cytotoxicity against human MOLT4 cells assessed as reduction in cell viability after 72 hrs by CCK8 assay. The class given is functional, cell-based. Particulars: Homo sapiens, MOLT-4, 72 h; read-out: IC50. The essentials: as §1
As for `C=CCn1c(=O)/c(=C\c2cccc(Br)c2)[nH]c(=O)/c1=C\c1ccccc1OC`, the 50% inhibitory concentration (IC50) was found to be 5 µM.
Regarding `C=CCn1c(=O)/c(=C\c2cc(Br)ccc2F)[nH]c(=O)/c1=C\c1ccccc1OC`, the concentration for half-maximal inhibition (IC50) worked out at 12.9 µM.

The same assay, now with this note: molt-4.
With `C=CCn1c(=O)/c(=C\c2ccc(Cl)c(Cl)c2)[nH]c(=O)/c1=C\c1ccccc1OC`, the 50% inhibitory concentration (IC50) entry was “Not Active”.
Still for that read-out and setting: with `C=CCn1c(=O)/c(=C\c2ccc(F)c(Br)c2)[nH]c(=O)/c1=C\c1ccccc1OC` the entry was “Not Active”.
For the molecule `C=CCn1c(=O)/c(=C\c2ccc(C)cc2)[nH]c(=O)/c1=C\c1ccccc1OC`, the 50% inhibitory concentration (IC50) entry is listed as “Not Active”.

For another assay, the system named is A549. Nature of the assay: Cytotoxicity against human A549 cells assessed as reduction in cell viability after 72 hrs by CCK8 assay. The class given is functional, cell-based. Particulars: Homo sapiens, A549, 72 h; read-out: IC50. The essentials: as §1
Turning to `C=CCn1c(=O)/c(=C\c2cccc(Br)c2)[nH]c(=O)/c1=C\c1ccccc1OC`, the IC50 turned out to be 5.4 µM.

Staying with this assay, now noted: a549.
Consider `C=CCn1c(=O)/c(=C\c2ccc(Cl)c(Cl)c2)[nH]c(=O)/c1=C\c1ccccc1OC`, for which the IC50 entry is on record as “Not Active”.
The same measure, in the same setting: the value for `C=CCn1c(=O)/c(=C\c2cc(Br)ccc2F)[nH]c(=O)/c1=C\c1ccccc1OC` was “Not Active”.
Still for that read-out and setting: the value for `C=CCn1c(=O)/c(=C\c2ccc(F)c(Br)c2)[nH]c(=O)/c1=C\c1ccccc1OC` was “Not Active”; that for `C=CCn1c(=O)/c(=C\c2ccc(C)cc2)[nH]c(=O)/c1=C\c1ccccc1OC` was “Not Active”.

Tested on in a further assay: not listed separately
The experiment in a line: Cytotoxicity against human BGC823 cells assessed as reduction in cell viability after 72 hrs by CCK8 assay. The class given is functional, cell-based, BGC-823. Particulars: Homo sapiens, BGC-823, 72 h; read-out: IC50. The essentials:
as §1
For the molecule `C=CCn1c(=O)/c(=C\c2cccc(Br)c2)[nH]c(=O)/c1=C\c1ccccc1OC`, the IC50 amounted to 5.9 µM.

Still in this assay, the particulars now being: bgc-823.
Regarding `C=CCn1c(=O)/c(=C\c2ccc(Cl)c(Cl)c2)[nH]c(=O)/c1=C\c1ccccc1OC`, the half-inhibitory concentration (IC50) entry is listed as “Not Active”.
On the same count and under the same terms, with `C=CCn1c(=O)/c(=C\c2cc(Br)ccc2F)[nH]c(=O)/c1=C\c1ccccc1OC` the entry was “Not Active”.
Same read-out and setting: with `C=CCn1c(=O)/c(=C\c2ccc(F)c(Br)c2)[nH]c(=O)/c1=C\c1ccccc1OC` the entry was “Not Active”; with `C=CCn1c(=O)/c(=C\c2ccc(C)cc2)[nH]c(=O)/c1=C\c1ccccc1OC`, “Not Active”.
